Source: PubChem
KCNQ1 block: inhibitors of human KCNQ1 channel, primary screen, cell-based, thallium flux, high-throughput | CHO-K1 KCNQ1, FluxOR thallium flux fluorescence; stronger effect = higher value | B-score at 10 µM | 310,000 compounds, 1.3% hits;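 active = compounds whose thallium flux B-score, printed positive for inhibition, exceeds three library SD while starting fluorescence stays within three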;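 also: channel opened by potassium depolarization with thallium stimulus after 20 min compound exposure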
KCNQ1 pot: potentiators or activators of KCNQ1 channel, primary screen, cell-based, thallium flux, high-throughput. Potassium voltage-gated channel subfamily KQT member 1 (Homo sapiens), P51787. CHO-K1 KCNQ1, thallium flux FluxOR fluorescence; stronger effect = higher value. B-score at 10 µM. 310,000 compounds, 0.35% hits;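 active = fluorescence ratio B-score, a plate-corrected score, at least three library SD, with initial intensity B-score within 5 SD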
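Medium – assay buffer, equal DMSO in all wells · Material – CHO-K1 cell line with stable KCNQ1 potassium channel expression · Signal – kinetic FluxOR thallium fluorescence, 10-s 1-Hz baseline, 110-s post-stimulus read · Compound – single concentration per compound, DMSO matched to controls · Schedule – 37 °C overnight plating, 90-min dark dye load, 20-min compound pretreatment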
KCNK9 inh: KCNK9 potassium channel inhibitors, primary screen, HEK293 cells, thallium flux; B-score at 10 µM; FluxOR thallium flux fluorescence; stronger effect = lower value; 310,000 compounds, 1.2% hits; AID 488922, 2010; Potassium channel subfamily K member 9 (Homo sapiens), Q9NPC2;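 active = ratio B-score over 3 SD below the library mean, with starting fluorescence within 5 SD of its mean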;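 also: negative B-score means less thallium flux so channel inhibition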
Target sequence (Q9NPC2 whole entry, looked up): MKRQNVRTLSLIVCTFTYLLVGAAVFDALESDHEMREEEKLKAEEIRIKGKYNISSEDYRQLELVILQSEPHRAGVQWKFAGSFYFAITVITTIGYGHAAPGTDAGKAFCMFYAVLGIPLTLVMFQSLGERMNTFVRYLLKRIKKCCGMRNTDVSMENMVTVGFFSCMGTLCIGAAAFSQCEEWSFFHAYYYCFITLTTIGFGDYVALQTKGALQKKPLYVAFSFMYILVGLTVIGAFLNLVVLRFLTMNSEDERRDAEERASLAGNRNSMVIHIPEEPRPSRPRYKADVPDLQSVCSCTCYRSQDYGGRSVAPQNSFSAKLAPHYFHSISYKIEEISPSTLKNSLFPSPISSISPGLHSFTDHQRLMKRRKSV
KCNK3 inh: human KCNK3 channel inhibitors, primary screen, CHO cells, FluxOR thallium flux, B-score | Potassium channel subfamily K member 3 (Homo sapiens), O14649 | FluxOR fluorescence; stronger effect = lower value | B-score at 10 µM | 340,000 compounds, 0.84% hits | AID 602410, 2012;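 active = B-score under library mean minus 4 SD, starting fluorescence ratio at most library mean plus 5 SD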;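 also: more negative B-score means stronger inhibition of thallium flux through KCNK3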
PHOSPHO1 inh: PubChem AID 1565. 290,000 compounds, 1.1% hits. Phosphoethanolamine/phosphocholine phosphatase (Homo sapiens), Q8TCT1. recombinant PHOSPHO1, absorbance phosphatase assay. inhibition, % at 13.3 µM; in the data active = inhibition above about 60%
Target sequence (Q8TCT1 whole entry, looked up): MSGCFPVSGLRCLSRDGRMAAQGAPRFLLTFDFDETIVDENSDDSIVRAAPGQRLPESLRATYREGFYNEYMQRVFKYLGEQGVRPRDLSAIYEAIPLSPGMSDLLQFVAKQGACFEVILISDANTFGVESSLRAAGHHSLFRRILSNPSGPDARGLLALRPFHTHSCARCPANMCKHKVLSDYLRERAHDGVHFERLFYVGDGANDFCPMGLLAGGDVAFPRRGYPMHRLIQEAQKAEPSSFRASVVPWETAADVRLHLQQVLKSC
hERG rescue: hERG rescue from dofetilide block, primary screen, cell-based, CHO-hERG, FluxOR thallium flux, dofetilide IC70. Voltage-gated inwardly rectifying potassium channel KCNH2 (Homo sapiens), Q12809. dofetilide IC70 present. activation (rescue from dofetilide block), less the hit threshold, % at 10 µM. 310,000 compounds, 0.51% hits;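 active = activation above the mean of controls blocked by dofetilide plus 5 SD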;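 also: thallium influx through hERG after potassium depolarization seen as dye fluorescence rise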
KCNK9 inh conf: KCNK9 potassium channel inhibitors, confirmation, HEK293 cells, thallium flux, duplicate; AID 492992, 2010; 4,900 compounds, 43% hits; FluxOR thallium flux fluorescence; shares compounds with KCNK9 inh; inhibition, % at 10 µM;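 active = thallium signal inhibited by more than 5 SD of the compound-free buffer control wells, on both duplicate plates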
Kir2-1 spec: mouse Kir2.1 channel inhibition, confirmation, selectivity assay for KCNK9 modulator project, cell-based, HEK293, thallium flux. shares compounds with KCNK9 inh. Kir2.1 cells, FluxOR thallium flux fluorescence. inhibition, % at 10 µM. 4,900 compounds, 4% hits;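 active = thallium signal drop more than 5 SD beyond the mean of the no-compound control wells, seen in both duplicate plates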;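 also: signal is fluorescence rise after thallium addition divided by baseline fluorescence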
KCNK9 uninduced: thallium flux in non-induced HEK293 cells, confirmation, counter-screen for KCNK9 inhibitor project, cell-based, second counter screen, non-induced KCNK9-HEK293 | shares compounds with KCNK9 inh | FluxOR thallium flux | inhibition, % at 10 µM | 4,900 compounds, 40% hits | AID 492997, 2010;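 active = thallium signal drop beyond 5 SD of the untreated control mean, on both duplicate plates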
Large screens that a line does not name were inactive (follow-up assays come after a bar, where shown). In the library only some 4% were active in any assay of this set; here they are far more common.

CCc1ccc(OCC(=O)NC(=S)Nc2ccc(F)cc2)c(Br)c1	none
COc1ccc(CN(C)C(=O)CCC(=O)N2CCN(S(=O)(=O)c3ccc(Cl)cc3)CC2)c(OC)c1	none (no result: KCNQ1 block, KCNQ1 pot, KCNK9 inh, PHOSPHO1 inh, hERG rescue)
CC1=C(C(=O)Nc2ccccc2C)C(c2ccc(C)o2)N2C(=O)CSC2=N1 (configuration not stated)	KCNK9 inh -8.3 | KCNK9 inh conf 38% | Kir2-1 spec inactive | KCNK9 uninduced 51%
COc1ccc(NC(C#N)c2ccccc2OCc2ccccc2)cc1 (configuration not stated)	KCNK9 inh -8.3 | KCNK9 inh conf inactive | Kir2-1 spec inactive | KCNK9 uninduced 24%
Cc1ccc(OCCOCCOc2cccc3cccnc23)c(Br)c1	none | KCNK9 inh conf inactive | Kir2-1 spec inactive | KCNK9 uninduced inactive
c1ccc(-c2nnsc2-c2nc3ccccc3[nH]2)cc1	none
Cc1cc(NCc2ccncc2)ccc1Br	none
O=C(CSc1nccc(-c2cccs2)n1)Nc1ccc(F)c(Cl)c1	KCNK9 inh -8.2 | KCNK9 inh conf inactive | Kir2-1 spec inactive | KCNK9 uninduced 37%
CCC(=O)N(CCC(c1ccco1)C(C)C)Cc1ccccc1 (configuration not stated)	KCNK9 inh -11 | KCNK9 inh conf inactive | Kir2-1 spec inactive | KCNK9 uninduced 34%
CN(C)c1ccccc1C(=O)N1CCCC(C(=O)c2ccc3ccccc3c2)C1 (configuration not stated)	none | KCNK9 inh conf inactive | Kir2-1 spec inactive | KCNK9 uninduced inactive
COc1ccc(C2C(C#N)=C(N)OC3=C2C(=O)CCC3)cc1OC (configuration not stated)	none
Cc1cc(-c2csc(NC(=O)C3=COCCO3)n2)c(C)n1C	none (no result: PHOSPHO1 inh)
Cc1cc(C(=O)CCC(=O)N2CCN(c3ccccc3F)CC2)c(C)s1	none | KCNK9 inh conf inactive | Kir2-1 spec inactive | KCNK9 uninduced inactive
CC(=O)c1ccc(Oc2cc(C)nc(N3CCOCC3)n2)cc1	none
O=C(NC(c1ccc(Cl)cc1)c1c(O)ccc2ccccc12)c1ccccc1 (configuration not stated)	none (no result: KCNQ1 block, KCNQ1 pot, KCNK9 inh, hERG rescue)
COc1cccc(OCC(Cn2cnc3ccccc32)OC(C)=O)c1 (configuration not stated)	none
CC(=O)c1cccc(-n2c(CCC(=O)O)ccc2-c2ccc(C)cc2)c1	KCNK9 inh -15 | KCNK9 inh conf inactive | Kir2-1 spec inactive | KCNK9 uninduced inactive
CCCOc1ccc(CNC(=O)c2ccc3c(c2)N(CC)CCS3)cc1	none | KCNK9 inh conf inactive | Kir2-1 spec inactive | KCNK9 uninduced inactive
Cc1cccc(C)c1-n1nnnc1SCSc1nnnn1-c1c(C)cccc1C	KCNK9 inh -12.9 | KCNK9 inh conf inactive | Kir2-1 spec inactive | KCNK9 uninduced 35.0%
CC(C)CCNC(=O)CCC(=O)NNc1nc2ccccc2c2nc(-c3ccccc3)nn12	none
CN(c1ccccc1)S(=O)(=O)c1cccc(NC(=O)C2=NNC(=O)CC2)c1	none (no result: KCNQ1 block, KCNQ1 pot, KCNK9 inh, PHOSPHO1 inh, hERG rescue)
CCCN(CCC)S(=O)(=O)c1ccc(C(=O)N2CCCc3ccccc32)cc1	none | KCNK9 inh conf inactive | Kir2-1 spec inactive | KCNK9 uninduced inactive
COC(=O)c1c(NC(=O)Cc2ccccc2)sc2c1C(C(=O)OC)CC2 (configuration not stated)	none | KCNK9 inh conf inactive | Kir2-1 spec inactive | KCNK9 uninduced inactive
Cc1ccccc1CS(=O)(=O)c1cn(CC(=O)N2CCOCC2)c2ccccc12	none
Cc1ccc(CN2CCCN(Cc3ccc(F)cc3Cl)S2(=O)=O)cc1	none
COC(=O)c1cc(CN2CCN(c3ccccc3C)CC2)ccc1O	none | KCNK9 inh conf inactive | Kir2-1 spec inactive | KCNK9 uninduced inactive
Cc1ccc(C(=O)Nc2ccccc2C(=O)O)cc1S(=O)(=O)Nc1ccc(Br)cc1	KCNQ1 block 6 (no result: PHOSPHO1 inh) | KCNK9 inh conf inactive | Kir2-1 spec inactive | KCNK9 uninduced inactive
Cc1ccc(-c2cccc(C(=O)NCCc3ccccc3)n2)c2ccccc12	KCNK9 inh -17 | KCNK9 inh conf 76% | Kir2-1 spec inactive | KCNK9 uninduced 32%
O=C(NCCCCc1ccccc1)C12CN(Cc3ccccc3)CC1C(c1cccc([N+](=O)[O-])c1)=NO2 (configuration not stated)	none | KCNK9 inh conf inactive | Kir2-1 spec inactive | KCNK9 uninduced inactive
Cc1ccn2cc(CCNC(=O)CC3CCCCC3)nc2c1	none
N#Cc1c(NC(=O)COC(=O)c2nccnc2N)sc2c1CCCC2	none (no result: PHOSPHO1 inh)
COc1ccc2c(c1OC)C(=O)OC2N1C(=O)CC[C@H]1C(=O)Nc1ccc2c(c1)OCO2 (some centres not stated)	none
Cc1cc(C)c(OC2(c3ccccc3)OC(=O)c3ccccc32)c(C)c1 (configuration not stated)	KCNK9 inh -17 | KCNK9 inh conf 69% | Kir2-1 spec inactive | KCNK9 uninduced 47%
Cc1ccc(SCCN2CCC(C)CCC2=O)cc1 (configuration not stated)	none
COc1ccc(CSCC(=O)Nc2ccccc2SC)cc1	none | KCNK9 inh conf inactive | Kir2-1 spec inactive | KCNK9 uninduced inactive
Cc1ccc(SCc2cc(=O)[nH]c(Nc3nc(C)c4ccccc4n3)n2)cc1	none | KCNK9 inh conf inactive | Kir2-1 spec inactive | KCNK9 uninduced inactive
O=C(NCc1ccccc1)C1(c2ccccc2)CCN(S(=O)(=O)c2ccccc2)CC1	none | KCNK9 inh conf inactive | Kir2-1 spec inactive | KCNK9 uninduced inactive
Cc1cc(C)c(-c2csc(NC(=O)C3=COCCO3)n2)c(C)c1	none (no result: PHOSPHO1 inh) | KCNK9 inh conf inactive | Kir2-1 spec inactive | KCNK9 uninduced inactive
O=c1[nH]c(CN2CCN(CCO)CC2)nc2ccccc12	none
O=C(c1ccc2ccccc2c1)C1CCCN(C(=O)c2cccnc2)C1 (configuration not stated)	none
CN(C)c1ccc(NC(=O)c2sc(SCC(=O)Nc3ccc(Br)cc3)nc2N)cc1	none
